The text below walks through data of ChEMBL document CHEMBL1909502, “Design and synthesis of 2-(1, 3-dioxoisoindolin-2-yl)-N-(4-oxo-2-substitutedthiazolidin-3-yl) acetamide derivatives as potential anticonvulsant agents” (Eur J Med Chem, 2011).

The subject of data set [1] is Mus musculus. The data set is described as follows: Neurotoxicity in Swiss albino CF1 mouse assessed as minimal motor deficit at 30 to 300 mg/kg, ip after 0.5 hrs by rotarod test. Also on record: dose 30-300 mg/kg, route intraperitoneal. In kind it is toxicity, organism-based. The settings on record: in vivo. In outline:
(§1)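 Mice (male Swiss albino CF-1, groups of 5) were trained on an accelerating rotarod at 10 rpm with a 3.2 cm rod and had to stay on for two consecutive 90 s trials. Trained animals then received 30, 100 or 300 mg/kg i.p. Deficit was inability to stay on the rod for at least 1 min in each of three trials, checked at 0.5 h and 4 h. The value is the minimal dose giving deficit in 50% or more of the animals.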

Data set [2] concerns Mus musculus. The data set is described as follows: Anticonvulsant activity in Swiss albino CF1 mouse assessed as protection against subcutaneous pentylenetetrazole-induced seizures at 30 to 300 mg/kg, ip after 4 hrs postdose. In kind it is functional, organism-based. In outline:
(§2)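 Male Swiss albino CF-1 mice, 20–30 g. Compounds were suspended in 0.5% methyl cellulose and given i.p. at 0.01 mL/g, at 30, 100 and 300 mg/kg. MES and sc PTZ seizure tests followed reported procedures at 0.5 h and 4 h post-dose. The value is the minimal dose protecting 50% or more of the animals.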

Data set [3] concerns Mus musculus. The data set is described as follows: Anticonvulsant activity in Swiss albino CF1 mouse assessed as protection against subcutaneous pentylenetetrazole-induced seizures at 30 to 300 mg/kg, ip after 0.5 hrs postdose. In kind it is functional, organism-based. In outline:
as §2

Data set [4] relates to Mus musculus. The data set is described as follows: Anticonvulsant activity in Swiss albino CF1 mouse assessed as protection against maximal electroshock-induced seizures at 30 to 300 mg/kg, ip after 4 hrs postdose. In kind it is functional, organism-based. In outline:
as §2
In general terms: The maximal electroshock test induces tonic seizures with an electrical stimulus.

The nature of data set [5]: Octanol-phosphate buffer partition coefficient, log P of the compound at 5 mg after 24 hrs by UV spectroscopic analysis. In kind it is physicochemical. In outline: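 Octanol/phosphate buffer partition at room temperature. 5 mg of drug was added to 10 mL octanol plus 10 mL buffer and shaken mechanically for 24 h. The mixture was left to equilibrate for 6 h, and the phases were separated and membrane-filtered. Drug in the aqueous phase was quantified by UV spectroscopy.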

Data set [6] has as its system Mus musculus. Briefly: Neurotoxicity in Swiss albino CF1 mouse assessed as decrease in locomotor activity at 30 mg/kg, ip after 4 hrs postdose. In kind it is toxicity, organism-based. More on the design: dose 30 mg/kg, route intraperitoneal; scale not given: the % may be the effect or the level left. The settings on record: in vivo. In short, it runs like this: (§3)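 Compounds in 30% PEG 200 were given i.p. at 30 mg/kg to male Swiss albino CF-1 mice. Locomotor activity was scored digitally in an actophotometer for 10 min, 24 h before dosing and again 0.5 h and 4 h after. The value is the % decrease against the pre-treatment score, as mean ± SEM, with Student's t test at p < 0.05.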

The test system of data set [7] is Mus musculus. The data set is described as follows: Neurotoxicity in Swiss albino CF1 mouse assessed as decrease in locomotor activity at 30 mg/kg, ip after 0.5 hrs postdose. The class given is toxicity, organism-based. Also on record: dose 30 mg/kg, route intraperitoneal; scale not given: the % may be the effect or the level left. The following applies: in vivo. In short, it runs like this: as §3

Data set [8] relates to Mus musculus. Briefly: Anticonvulsant activity in ip dosed Swiss albino CF1 mouse assessed as protection against maximal electroshock-induced seizures after 0.5 hrs. In kind it is functional. The following applies: read-out: MED. In outline: as §2
Data set [9] deals with Mus musculus. The data set is described as follows: Neurotoxicity in Swiss albino CF1 mouse assessed as minimal motor deficit at 30 to 300 mg/kg, ip after 4 hrs by rotarod test. The class given is toxicity, organism-based. Also on record: dose 30-300 mg/kg, route intraperitoneal. The settings on record: in vivo. In outline: as §1
Background: Falling from the rotarod earlier than controls is read as motor impairment.

Structures are written as SMILES. Active and inactive are the calls of the source. The calls are words filed in the database; no cut-off is given here.

A word on the logP: it is the decadic logarithm of the partition coefficient of the neutral form, usually between octanol and water. Regarding `O=C(CN1C(=O)c2ccccc2C1=O)NN1C(=O)CSC1c1ccco1` (centres undefined), the Activity entry in data set [1] is “Non-toxic”; in [6], 11.64%; in data set [7], 5.14%; in data set [9], “Non-toxic”. Also, the outcome in data set [2], in [3] and in data set [4] was inactive. Besides, the logP at 24 h in [5] came to 1.13. In addition, in [8], the minimal effective dose worked out at 100 mg/kg.
